A short description of series [1]: Lipophilicity (calculated by CLIP).
In series [2] the target is Cannabinoid receptor 1 (Homo sapiens) (UniProt P21554). Kind of series: Percent displacement of [3H]-SR-141716A, by compound at 10 uM, in transfected CHO cells expressing the human cannabinoid receptor 1. The format is cell-based. The method in brief:
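Membranes (60 μg) from CHO cells expressing human CB1, cultured in Ham F12 with 10% FCS and G418. Test compound screened at 10 μM against 1 nM [3H]-SR-141716A, 1 h at 30 °C, in 50 mM Tris-HCl pH 7.4 with 3 mM MgCl2, 1 mM EDTA and 0.1% BSA. Nonspecific binding defined with 10 μM WIN-55,212-2 or CP-55,940. PEI-treated GF/C filtration, scintillation counting, triplicates, n = 3–5.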
A general note: Loss of bound radioactivity is the signal in a displacement assay; it reports binding, not function.

Series [3] in a line: Capacity factor (log Kw) was measured. In kind it is ADME. To be noted: RP-HPLC, methanol/phosphate buffer pH 7.4, extrapolated to 0% methanol. Summed up:
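RP-HPLC on a C18 column (250 mm × 4.6 mm, 5 μm particles), UV detection at 250 nm. Four mobile phases of methanol/0.1 M phosphate buffer pH 7.4 (90:10, 80:20, 75:25, 70:30 v/v). k' = (tr − t0)/t0, with t0 the column dead time. Calibrated against reference solutes of known log P (0.64–3.30), and log kw indices correlated with log P.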

Some results are limits rather than exact numbers.

Cannabinoid receptor 1 (Homo sapiens), sequence (P21554 whole entry): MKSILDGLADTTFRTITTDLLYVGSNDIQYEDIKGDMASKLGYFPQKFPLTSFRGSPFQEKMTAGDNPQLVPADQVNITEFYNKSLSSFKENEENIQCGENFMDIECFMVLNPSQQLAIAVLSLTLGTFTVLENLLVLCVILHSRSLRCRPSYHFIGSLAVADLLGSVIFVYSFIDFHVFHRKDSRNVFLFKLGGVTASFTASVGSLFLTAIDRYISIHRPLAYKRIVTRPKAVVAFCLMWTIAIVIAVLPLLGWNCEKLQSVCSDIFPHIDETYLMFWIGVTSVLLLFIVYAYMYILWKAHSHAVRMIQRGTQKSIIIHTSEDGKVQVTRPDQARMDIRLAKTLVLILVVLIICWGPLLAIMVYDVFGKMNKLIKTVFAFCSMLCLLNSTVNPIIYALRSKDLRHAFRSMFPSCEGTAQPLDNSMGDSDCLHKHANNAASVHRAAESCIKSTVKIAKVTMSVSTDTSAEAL

Take `Cc1ccc(C2(c3ccc(C)cc3)NC(=O)N(CCN3CCOCC3)C2=O)cc1`: in series [1], the CLIP is on record as 3.49.

`CCCCCCCN1C(=O)NC(c2ccc(F)cc2)(c2ccc(F)cc2)C1=O`: the CLIP in series [1] was 6.42.

With `O=C1NC(c2ccc(F)cc2)(c2ccc(F)cc2)C(=O)N1CCN1CCOCC1`, in series [1], the CLIP is reported as 2.81.

In series [2], `O=C1NC(Cc2c[nH]c3ccccc23)C(=O)N1CCc1ccccc1` (stereo unspecified) showed a Displacement of 64%. For the same molecule, the CLIP in series [1] was 2.31.

As for `CCCCCCCN1C(=O)NC(c2ccc(Br)cc2)(c2ccc(Br)cc2)C1=O`, in series [3], the “Log Kw” value is on record as 6.65. Besides, the CLIP in series [1] was 7.45.

On to `CCCCCCN1C(=O)NC(c2ccc(C)cc2)(c2ccc(C)cc2)C1=O`, for which, in series [1], the CLIP is listed as 6.48.

As for `CCCCCCN1C(=O)NC(c2ccc(Br)cc2)(c2ccc(Br)cc2)C1=O`, the “Log Kw” value in series [3] was 6.14. The CLIP in series [1] is reported as 6.87.

With `CCCCN1C(=O)NC(Cc2c[nH]c3ccccc23)C1=O` (stereo unspecified), the “Log Kw” value in series [3] is recorded as 2.35. In addition, the Displacement in series [2] is below 5%. Further, in series [1], the CLIP is 2.21.

Take `CCCCCCCCN1C(=O)NC(c2ccc(F)cc2)(c2ccc(F)cc2)C1=O`: in series [1], the CLIP is listed as 6.94.

As to `O=C1NC(c2ccccc2)(c2ccccc2)C(=O)N1Cc1ccccc1`, the CLIP in series [1] was 4.11.

As for `CCCCCCN1C(=O)NC(c2ccc(OC)cc2)(c2ccc(OC)cc2)C1=O`, the CLIP in series [1] is 5.81.

`CCCCCCN1C(=O)NC(Cc2c[nH]c3ccccc23)C1=O` (stereo unspecified): the “Log Kw” value in series [3] is on record as 3.17. In series [2], this molecule had a Displacement of 28.8%. Further, in series [1], the CLIP is recorded as 3.21.

As for `CCCCCCN1C(=O)NC(c2ccc(F)cc2)(c2ccc(F)cc2)C1=O`, the CLIP in series [1] is 5.81.

For `CCCCCCCN1C(=O)NC(c2ccc(C)cc2)(c2ccc(C)cc2)C1=O`, in series [1], the CLIP is 7.04.

Regarding `CCCCCCCCN1C(=O)NC(c2ccccc2)(c2ccccc2)C1=O`, the CLIP in series [1] is listed as 6.5.

With `O=C1NC(Cc2c[nH]c3ccccc23)C(=O)N1CCCc1ccccc1` (stereo unspecified), the Displacement in series [2] was 44.3%. Moreover, the CLIP in series [1] is 2.8.

With `CCCCCCN1C(=O)NC(c2ccccc2)(c2ccccc2)C1=O`, in series [3], the “Log Kw” value is listed as 4.32. For the same molecule, in series [1], the CLIP was 5.37.

For `O=C1NC(c2ccccc2)(c2ccccc2)C(=O)N1CCN1CCCCC1`, the “Log Kw” value in series [3] is 4.11. In series [1], the CLIP is 3.83.

As for `O=C1NC(c2ccc(Br)cc2)(c2ccc(Br)cc2)C(=O)N1CCCO`, the CLIP in series [1] is 3.76.

For the molecule `CN(C)CCN1C(=O)NC(c2ccccc2)(c2ccccc2)C1=O`, in series [3], the “Log Kw” value was 3. For the same molecule, the CLIP in series [1] is listed as 2.83.

As to `O=C1NC(Cc2c[nH]c3ccccc23)C(=O)N1Cc1cccc2ccccc12` (stereo unspecified), the “Log Kw” value in series [3] is given as 3.08. In series [2], the Displacement is 59.8%. For the same molecule, in series [1], the CLIP is reported as 2.92.

For `CCCN1C(=O)NC(c2ccccc2)(c2ccccc2)C1=O`, the “Log Kw” value in series [3] is 2.93. Also, the CLIP in series [1] was 3.84.

As to `COc1ccc(C2(c3ccc(OC)cc3)NC(=O)N(CCN3CCOCC3)C2=O)cc1`, the CLIP in series [1] was 2.73.

Consider `CC(C)N1C(=O)NC(c2ccccc2)(c2ccccc2)C1=O`, for which the Displacement in series [2] is below 5%. In series [1], the CLIP was 2.89.

For the molecule `O=C1NC(c2ccccc2)(c2ccccc2)C(=O)N1CCN1CCOCC1`, in series [1], the CLIP is on record as 2.16.

In the case of `O=C1NC(c2ccc(Br)cc2)(c2ccc(Br)cc2)C(=O)N1CCN1CCOCC1`, the “Log Kw” value in series [3] is listed as 4.5. Moreover, in series [1], the CLIP was 3.86.

Regarding `CCCCN1C(=O)NC(c2ccccc2)(c2ccccc2)C1=O`, in series [3], the “Log Kw” value is on record as 3.46. Further, in series [1], the CLIP was 4.26.

With `CCCCCN1C(=O)NC(c2ccccc2)(c2ccccc2)C1=O`, the CLIP in series [1] is recorded as 4.8.

As to `CCCCCCCCN1C(=O)NC(c2ccc(Br)cc2)(c2ccc(Br)cc2)C1=O`, the CLIP in series [1] is given as 7.99.

Source of the values: ChEMBL document CHEMBL1135925, “Exploration of the pharmacophore of 3-alkyl-5-arylimidazolidinediones as new CB(1) cannabinoid receptor ligands and potential antagonists: synthesis, lipophilicity, affinity, and molecular modeling” (J Med Chem, 2002).
